In ChEMBL document CHEMBL2346564, “Synthesis and biological evaluation of nitric oxide releasing derivatives of 6-amino-3-n-butylphthalide as potential antiplatelet agents” (Bioorg Med Chem Lett, 2013):
≈ marks a conversion by molar mass, not a printed value.

Legend:
[1] = Antiplatelet activity in rabbit platelet rich plasma assessed as inhibition of ADP-induced platelet aggregation at 0.1 mM incubated for 5 mins prior to ADP challenge measured after 5 mins by Born's turbidimetric method relative to control; assay type: functional; conditions: Oryctolagus cuniculus
In short: (§1)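 Rabbit platelet-rich plasma, adjusted with platelet-poor plasma (centrifuged 3000 rpm, 10 min, room temperature) to 400–450 × 10⁹ platelets/L and used within 3 h of blood collection. PRP pre-incubated with vehicle or compound (0.1 mM) for 5 min at 37 °C, then ADP 10 μM added. Maximum aggregation rate recorded over 5 min by Born turbidimetry. Inhibition (%) = 100% − MAR(compound)/MAR(vehicle). Mean ± SD, n = 6.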

[2] = Induction of nitric oxide release in phosphate buffer assessed as nitrite level at 0.1 mM measured every 15 mins for 120 mins followed by every 30 mins for 180 mins by Griess assay; assay type: physicochemical; conditions: 100 µM
In short: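 Compound at 0.1 mM in phosphate buffer solution, kept at room temperature for 15–300 min. Sampled every 15 min up to 120 min, then every 30 min. Samples mixed with sulfanilamide and N-(1-naphthyl)ethylenediamine dihydrochloride and held 5–10 min at room temperature in the dark. Absorbance read at 540 nm and converted to nitrite (μmol/L) with a nitrite standard curve. Intra-group variation under 10%.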

[3] = Antiplatelet activity in rabbit platelet rich plasma assessed as inhibition of ADP-induced platelet aggregation at 0.1 mM incubated for 5 mins prior to ADP challenge measured after 5 mins by Born's turbidimetric method in presence of hemoglobin relative to control; assay type: functional; conditions: Oryctolagus cuniculus; in short: as §1
Platelet [4] = experiment: Ratio of compound activity to 6-amino 3-n-butylphthalide activity for inhibition of ADP-induced platelet aggregation in rabbit platelet rich plasma at 0.1 mM; assay type: functional, Oryctolagus cuniculus
Platelet [5] = experiment: Ratio of compound activity to 3-n-butylphthalide activity for inhibition of ADP-induced platelet aggregation in rabbit platelet rich plasma at 0.1 mM; assay type: functional, Oryctolagus cuniculus
[6] = Aqueous solubility of the compound in normal saline after 5 hrs by UV-spectrophotometric analysis; conditions: normal saline (aqueous solubility, as described)

SMILES	inhibition at 100 µM [1]	Activity [2]	inhibition at 100 µM [3]	Ratio (Platelet [4])	Ratio (Platelet [5])	solubility at 5 h [6]
CCCCC1OC(=O)c2cc(N)ccc21 (configuration not stated)	18.4%	–	–	–	–	–
CCCCC1OC(=O)c2cc(NC(=O)CO[N+](=O)[O-])ccc21 (configuration not stated)	22.2%	3.67 µmol/L	–	–	–	–
CCCCC1OC(=O)c2cc(NC(=O)CCO[N+](=O)[O-])ccc21 (configuration not stated)	30.4%	12.88 µmol/L	23.1%	2	2	1180 µM (≈ 380 µg/mL)
CCCCC1OC(=O)c2cc(NC(=O)CCCO[N+](=O)[O-])ccc21 (configuration not stated)	28.6%	7.1 µmol/L	–	–	–	–
CCCCC1OC(=O)c2cc(NC(=O)c3ccccc3OCCO[N+](=O)[O-])ccc21 (configuration not stated)	15.2%	1.82 µmol/L	–	–	–	–
CCCCC1OC(=O)c2cc(NC(=O)c3ccc(OCCO[N+](=O)[O-])cc3)ccc21 (configuration not stated)	20%	2.21 µmol/L	–	–	–	–
CCCCC1OC(=O)c2cc(NC(=O)c3cccc(OCCO[N+](=O)[O-])c3)ccc21 (configuration not stated)	26.6%	6.82 µmol/L	–	–	–	–
CCCCC1OC(=O)c2cc(NC(=O)c3ccccc3OCCCO[N+](=O)[O-])ccc21 (configuration not stated)	16.7%	2.18 µmol/L	–	–	–	580 µM (≈ 248 µg/mL)
CCCCC1OC(=O)c2cc(NC(=O)c3ccc(OCCCO[N+](=O)[O-])cc3)ccc21 (configuration not stated)	22.8%	3.88 µmol/L	–	–	–	750 µM (≈ 321 µg/mL)
CCCCC1OC(=O)c2cc(NC(=O)c3cccc(OCCCO[N+](=O)[O-])c3)ccc21 (configuration not stated)	28.8%	7.27 µmol/L	–	–	–	1060 µM (≈ 454 µg/mL)
CCCCC1OC(=O)c2cc(NC(=O)c3ccccc3OCCCCO[N+](=O)[O-])ccc21 (configuration not stated)	13.6%	–	–	–	–	–
CCCCC1OC(=O)c2cc(NC(=O)c3ccc(OCCCCO[N+](=O)[O-])cc3)ccc21 (configuration not stated)	18.2%	–	–	–	–	–
CCCCC1OC(=O)c2cc(NC(=O)c3cccc(OCCCCO[N+](=O)[O-])c3)ccc21 (configuration not stated)	21.6%	–	–	–	–	–
CCCCC1OC(=O)c2ccccc21 (racemic) [RAC-3-N-BUTYLPHTHALIDE]	15.7%	–	–	–	–	540 µM (≈ 103 µg/mL)
Clc1ccccc1CN1CCc2sccc2C1 [TICLOPIDINE]	26.4%	–	–	–	–	–
